PMC3184254 (Nature Chemical Biology, 2011)
Where two headings read alike, the source gives them in different places.

Assays:
SETD7 = molecular target: T1, SETD7 (Homo sapiens, UniProt Q8WTS6); assay: SAHH-coupled assay, SETD7; type: biochemical
T1 sequence (Q8WTS6 1-366): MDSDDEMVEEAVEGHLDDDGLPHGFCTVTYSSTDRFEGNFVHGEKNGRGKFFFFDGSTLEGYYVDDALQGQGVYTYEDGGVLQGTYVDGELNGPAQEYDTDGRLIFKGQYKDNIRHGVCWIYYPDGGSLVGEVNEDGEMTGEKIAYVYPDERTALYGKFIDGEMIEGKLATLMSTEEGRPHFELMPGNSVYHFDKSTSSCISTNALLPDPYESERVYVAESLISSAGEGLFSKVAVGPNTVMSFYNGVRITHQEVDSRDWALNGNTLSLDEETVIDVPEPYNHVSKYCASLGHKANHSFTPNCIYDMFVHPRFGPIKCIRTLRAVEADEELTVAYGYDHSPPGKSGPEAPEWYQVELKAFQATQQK
Method in brief: (§1)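 A fluorescence-based coupled assay used S-adenosyl-L-homocysteine hydrolase to follow conversion of cofactor SAM to SAH by the methyltransferase. IC50 values are the average of at least two separate experiments.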

MLL = MLL (Homo sapiens, UniProt Q03164); assay: BPS Bioscience assay, MLL; type: biochemical
EZH2 = EZH2 (Homo sapiens, UniProt Q15910); assay: BPS Bioscience assay, EZH2; type: biochemical
EZH2, sequence (Q15910 whole entry, species assumed): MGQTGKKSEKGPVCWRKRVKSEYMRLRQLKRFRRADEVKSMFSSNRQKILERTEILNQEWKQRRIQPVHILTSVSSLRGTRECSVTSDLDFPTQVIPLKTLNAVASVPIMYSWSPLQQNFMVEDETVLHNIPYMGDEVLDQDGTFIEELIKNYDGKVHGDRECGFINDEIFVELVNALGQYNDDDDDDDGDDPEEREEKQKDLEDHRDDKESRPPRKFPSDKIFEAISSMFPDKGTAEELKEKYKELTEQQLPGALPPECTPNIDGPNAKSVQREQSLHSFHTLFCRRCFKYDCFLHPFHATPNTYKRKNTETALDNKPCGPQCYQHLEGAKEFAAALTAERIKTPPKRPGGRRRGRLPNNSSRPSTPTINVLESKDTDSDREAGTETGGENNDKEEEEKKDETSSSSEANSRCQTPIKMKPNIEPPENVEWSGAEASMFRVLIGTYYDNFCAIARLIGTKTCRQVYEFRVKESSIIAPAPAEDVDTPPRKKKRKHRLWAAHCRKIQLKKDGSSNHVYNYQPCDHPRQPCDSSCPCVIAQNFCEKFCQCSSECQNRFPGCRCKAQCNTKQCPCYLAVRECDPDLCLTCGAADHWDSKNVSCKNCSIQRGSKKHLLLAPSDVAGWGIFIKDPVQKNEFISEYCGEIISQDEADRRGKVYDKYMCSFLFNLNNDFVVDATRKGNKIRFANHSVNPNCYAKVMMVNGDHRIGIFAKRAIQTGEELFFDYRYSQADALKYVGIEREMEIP
EZH2, sequence (O75530 whole entry partner, species assumed): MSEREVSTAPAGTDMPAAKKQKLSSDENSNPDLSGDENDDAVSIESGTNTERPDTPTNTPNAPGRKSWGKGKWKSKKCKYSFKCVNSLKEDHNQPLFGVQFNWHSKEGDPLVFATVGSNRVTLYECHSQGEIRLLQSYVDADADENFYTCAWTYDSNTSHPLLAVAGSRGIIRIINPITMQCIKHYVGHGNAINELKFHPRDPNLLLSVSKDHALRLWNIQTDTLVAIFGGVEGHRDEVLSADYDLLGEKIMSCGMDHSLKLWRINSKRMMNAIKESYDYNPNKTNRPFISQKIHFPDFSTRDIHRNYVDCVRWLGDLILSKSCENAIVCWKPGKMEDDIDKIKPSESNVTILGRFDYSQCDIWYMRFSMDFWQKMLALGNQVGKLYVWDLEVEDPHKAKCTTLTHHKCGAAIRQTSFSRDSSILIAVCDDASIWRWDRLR
EZH2, sequence (Q15022 whole entry partner, species assumed): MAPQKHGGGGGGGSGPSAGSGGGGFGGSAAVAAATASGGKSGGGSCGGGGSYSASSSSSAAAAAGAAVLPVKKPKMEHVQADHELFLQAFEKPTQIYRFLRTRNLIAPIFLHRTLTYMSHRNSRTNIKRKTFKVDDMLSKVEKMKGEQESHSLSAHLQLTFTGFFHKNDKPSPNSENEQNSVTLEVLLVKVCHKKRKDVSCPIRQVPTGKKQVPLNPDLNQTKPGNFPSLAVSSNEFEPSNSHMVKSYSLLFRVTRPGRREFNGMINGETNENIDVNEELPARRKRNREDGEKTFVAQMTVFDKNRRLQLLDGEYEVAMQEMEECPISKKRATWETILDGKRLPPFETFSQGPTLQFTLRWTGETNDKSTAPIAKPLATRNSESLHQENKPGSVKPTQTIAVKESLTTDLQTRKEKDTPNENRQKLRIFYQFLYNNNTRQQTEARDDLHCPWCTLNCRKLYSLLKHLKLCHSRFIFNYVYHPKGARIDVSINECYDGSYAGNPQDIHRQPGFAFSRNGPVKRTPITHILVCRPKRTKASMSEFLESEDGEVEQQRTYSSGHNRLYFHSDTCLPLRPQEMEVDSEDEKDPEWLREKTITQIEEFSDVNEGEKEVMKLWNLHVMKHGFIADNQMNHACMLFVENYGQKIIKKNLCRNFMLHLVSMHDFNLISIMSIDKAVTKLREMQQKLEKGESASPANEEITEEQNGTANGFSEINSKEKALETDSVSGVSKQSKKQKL
EZH2, sequence (Q09028 whole entry partner, species assumed): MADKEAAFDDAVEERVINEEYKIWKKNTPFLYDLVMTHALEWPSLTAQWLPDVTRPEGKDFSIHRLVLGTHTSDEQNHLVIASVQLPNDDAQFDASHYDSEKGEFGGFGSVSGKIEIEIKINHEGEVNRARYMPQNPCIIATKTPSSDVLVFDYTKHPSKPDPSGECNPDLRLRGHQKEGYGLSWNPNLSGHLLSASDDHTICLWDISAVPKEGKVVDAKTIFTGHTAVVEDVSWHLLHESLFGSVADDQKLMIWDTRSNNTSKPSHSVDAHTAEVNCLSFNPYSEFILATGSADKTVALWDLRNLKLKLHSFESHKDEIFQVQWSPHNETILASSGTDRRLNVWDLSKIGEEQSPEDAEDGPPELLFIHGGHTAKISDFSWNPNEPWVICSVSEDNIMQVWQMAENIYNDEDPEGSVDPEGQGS
EZH2, sequence (Q6ZN18 whole entry partner, species assumed): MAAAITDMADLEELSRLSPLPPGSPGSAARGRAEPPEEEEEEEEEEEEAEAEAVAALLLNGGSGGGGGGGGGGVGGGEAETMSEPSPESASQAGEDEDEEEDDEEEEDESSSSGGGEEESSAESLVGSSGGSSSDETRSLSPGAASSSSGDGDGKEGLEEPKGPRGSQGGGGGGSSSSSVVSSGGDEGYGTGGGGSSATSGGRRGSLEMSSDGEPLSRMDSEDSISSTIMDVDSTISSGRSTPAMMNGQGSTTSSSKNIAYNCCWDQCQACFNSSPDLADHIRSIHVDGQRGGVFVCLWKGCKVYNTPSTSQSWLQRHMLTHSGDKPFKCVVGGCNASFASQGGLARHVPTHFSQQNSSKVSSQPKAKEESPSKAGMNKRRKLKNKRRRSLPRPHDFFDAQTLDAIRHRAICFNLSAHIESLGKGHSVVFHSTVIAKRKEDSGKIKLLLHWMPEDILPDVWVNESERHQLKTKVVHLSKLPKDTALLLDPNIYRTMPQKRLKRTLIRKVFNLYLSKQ

PRMT3 = PRMT3 (Homo sapiens, UniProt O60678); assay: SAHH-coupled assay, PRMT3; type: biochemical
PRMT3, sequence (O60678 whole entry, species assumed): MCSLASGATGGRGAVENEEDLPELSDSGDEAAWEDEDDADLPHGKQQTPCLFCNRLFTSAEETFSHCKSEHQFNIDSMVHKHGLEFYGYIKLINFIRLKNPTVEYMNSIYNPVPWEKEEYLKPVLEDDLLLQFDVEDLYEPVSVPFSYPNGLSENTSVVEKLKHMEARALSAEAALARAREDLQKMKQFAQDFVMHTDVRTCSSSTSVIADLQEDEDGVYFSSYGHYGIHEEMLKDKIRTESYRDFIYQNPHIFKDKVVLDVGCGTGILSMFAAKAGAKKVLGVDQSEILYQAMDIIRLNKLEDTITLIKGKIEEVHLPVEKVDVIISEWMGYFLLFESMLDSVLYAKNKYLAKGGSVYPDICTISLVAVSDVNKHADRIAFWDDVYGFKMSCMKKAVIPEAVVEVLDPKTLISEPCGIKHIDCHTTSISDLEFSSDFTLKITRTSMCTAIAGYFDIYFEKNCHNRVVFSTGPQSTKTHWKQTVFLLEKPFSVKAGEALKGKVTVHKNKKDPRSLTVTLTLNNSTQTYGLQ
Method in brief: as §1

G9a = molecular target: T2, G9a (Homo sapiens, UniProt Q96KQ7); assay: G9a fluorescence-polarization peptide displacement assay; type: binding
T2 sequence (Q96KQ7 1-1210): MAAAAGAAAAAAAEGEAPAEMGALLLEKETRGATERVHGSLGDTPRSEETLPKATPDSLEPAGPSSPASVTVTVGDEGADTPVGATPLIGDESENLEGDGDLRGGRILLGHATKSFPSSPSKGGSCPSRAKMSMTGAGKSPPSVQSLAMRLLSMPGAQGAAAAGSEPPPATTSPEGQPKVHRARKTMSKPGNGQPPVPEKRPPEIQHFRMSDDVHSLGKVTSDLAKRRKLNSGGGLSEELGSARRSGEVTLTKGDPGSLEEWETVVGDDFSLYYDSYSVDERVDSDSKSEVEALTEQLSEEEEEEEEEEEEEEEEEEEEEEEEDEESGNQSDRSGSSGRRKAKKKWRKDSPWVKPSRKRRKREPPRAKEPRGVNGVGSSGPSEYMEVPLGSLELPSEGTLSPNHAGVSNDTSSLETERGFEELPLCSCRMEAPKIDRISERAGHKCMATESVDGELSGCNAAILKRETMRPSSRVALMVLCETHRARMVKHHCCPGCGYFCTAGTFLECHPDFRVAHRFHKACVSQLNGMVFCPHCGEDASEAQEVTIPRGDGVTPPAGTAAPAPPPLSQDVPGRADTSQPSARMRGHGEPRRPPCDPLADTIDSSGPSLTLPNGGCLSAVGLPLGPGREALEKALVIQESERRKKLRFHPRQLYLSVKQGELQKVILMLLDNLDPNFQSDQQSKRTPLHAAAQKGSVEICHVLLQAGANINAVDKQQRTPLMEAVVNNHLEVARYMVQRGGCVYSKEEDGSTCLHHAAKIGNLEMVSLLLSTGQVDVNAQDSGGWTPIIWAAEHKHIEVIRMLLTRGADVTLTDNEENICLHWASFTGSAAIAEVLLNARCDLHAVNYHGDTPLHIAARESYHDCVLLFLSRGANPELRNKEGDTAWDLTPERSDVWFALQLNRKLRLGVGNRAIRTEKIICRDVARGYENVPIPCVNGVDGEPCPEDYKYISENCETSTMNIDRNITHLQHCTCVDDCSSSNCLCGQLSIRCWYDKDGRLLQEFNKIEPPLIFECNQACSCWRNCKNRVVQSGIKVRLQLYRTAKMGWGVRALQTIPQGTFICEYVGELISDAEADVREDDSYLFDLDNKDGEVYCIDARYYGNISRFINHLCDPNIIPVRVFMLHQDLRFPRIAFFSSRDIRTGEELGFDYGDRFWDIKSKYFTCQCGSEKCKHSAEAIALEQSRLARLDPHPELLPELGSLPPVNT

muscarinic M2 receptor = muscarinic M2 receptor (Homo sapiens, UniProt P08172); assay: Ricerca Selectivity Panel, muscarinic M2; type: binding
adrenergic α1B receptor = adrenergic α1B receptor (Rattus norvegicus, UniProt P15823); assay: Ricerca Selectivity Panel, adrenergic α1B; type: binding
adrenergic α1B receptor, sequence (P15823 whole entry): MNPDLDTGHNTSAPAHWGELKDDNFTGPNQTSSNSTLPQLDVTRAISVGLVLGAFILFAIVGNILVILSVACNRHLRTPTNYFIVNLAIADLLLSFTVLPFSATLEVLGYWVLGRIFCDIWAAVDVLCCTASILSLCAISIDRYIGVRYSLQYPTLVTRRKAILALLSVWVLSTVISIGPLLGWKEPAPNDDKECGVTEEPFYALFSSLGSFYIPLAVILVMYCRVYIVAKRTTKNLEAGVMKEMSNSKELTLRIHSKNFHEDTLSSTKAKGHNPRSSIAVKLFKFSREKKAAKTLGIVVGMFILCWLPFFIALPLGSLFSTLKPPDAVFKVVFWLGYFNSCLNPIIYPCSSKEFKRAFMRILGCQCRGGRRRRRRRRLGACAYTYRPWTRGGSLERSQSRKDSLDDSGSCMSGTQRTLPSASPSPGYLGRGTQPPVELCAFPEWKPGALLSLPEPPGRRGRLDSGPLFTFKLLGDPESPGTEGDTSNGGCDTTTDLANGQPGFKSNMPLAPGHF

[1] = tested on: 45 targets, including 36 GPCRs; assay: NIMH Psychoactive Drug Screen Program Selectivity Panel; type: binding; conditions: at 1 μM
M1 = M1 (Homo sapiens, UniProt P11229); assay: M1 functional assay; type: cell-based
M1, sequence (P11229 whole entry): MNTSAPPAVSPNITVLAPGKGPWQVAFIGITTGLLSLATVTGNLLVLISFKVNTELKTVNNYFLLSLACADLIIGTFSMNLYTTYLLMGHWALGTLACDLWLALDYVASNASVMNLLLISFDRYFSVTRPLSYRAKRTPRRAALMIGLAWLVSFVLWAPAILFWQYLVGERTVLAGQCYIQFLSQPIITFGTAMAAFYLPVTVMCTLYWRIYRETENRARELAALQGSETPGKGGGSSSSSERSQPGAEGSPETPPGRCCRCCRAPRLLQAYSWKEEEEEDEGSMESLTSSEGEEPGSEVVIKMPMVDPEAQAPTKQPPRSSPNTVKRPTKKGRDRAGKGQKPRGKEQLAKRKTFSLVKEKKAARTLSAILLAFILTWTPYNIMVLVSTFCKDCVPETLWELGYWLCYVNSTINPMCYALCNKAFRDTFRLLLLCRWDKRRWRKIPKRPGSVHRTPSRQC

M4 = M4 (Homo sapiens, UniProt P08173); assay: M4 functional assay; type: cell-based
M4, sequence (P08173 whole entry): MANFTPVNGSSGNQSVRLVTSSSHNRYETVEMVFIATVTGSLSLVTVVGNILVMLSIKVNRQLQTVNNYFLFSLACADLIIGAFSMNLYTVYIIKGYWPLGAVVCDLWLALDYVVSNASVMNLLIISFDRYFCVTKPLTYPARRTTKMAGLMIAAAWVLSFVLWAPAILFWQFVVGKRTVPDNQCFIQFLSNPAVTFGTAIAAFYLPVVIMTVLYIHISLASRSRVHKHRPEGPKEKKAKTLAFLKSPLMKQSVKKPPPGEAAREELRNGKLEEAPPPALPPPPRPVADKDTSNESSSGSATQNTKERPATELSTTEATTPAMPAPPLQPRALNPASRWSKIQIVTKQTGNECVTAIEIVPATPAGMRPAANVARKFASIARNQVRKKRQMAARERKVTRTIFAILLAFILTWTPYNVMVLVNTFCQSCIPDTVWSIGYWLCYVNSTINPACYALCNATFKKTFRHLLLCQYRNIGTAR

[2] = Stability in cell media with or without cells; type: in vitro ADME; conditions: with or without MCF7, U2OS or H1299 cells, two types of cell media, 65 h
[3] = Mouse drug metabolism and pharmacokinetic studies; type: in vivo; conditions: intravenous, oral or intraperitoneal administration
[4] = tested on: H3K9me2 levels in 22RV1 cells; assay: H3K9me2 in-cell western, 22RV1; type: cell-based; conditions: Homo sapiens, 22Rv1, read-out: IC50 for reduction of H3K9me2 levels
[5] = tested on: histone marks in MDA-MB-231 cells; assay: Quantitative MS analysis of histone modifications; type: cell-based, human; conditions: 1 μM for 48 h
Method in brief: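 MDA-MB-231 cells were treated at 1 µM for 48 h. Histones were acid-extracted, derivatized with propionic anhydride and digested with trypsin. Mock and treated samples carried D0 or D5 propionyl labels. Peptides were analysed by LC-MS/MS on an Orbitrap, with all data manually verified.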

[6] = tested on: H3K9me2 at genomic loci on chr3 and chrX in MCF7 cells; assay: ChIP-chip with H3K9me2 antibody; type: cell-based, human; conditions: 320 nM for 14 d
J1 mES cells = assay: SSEA1 pluripotency marker immunostaining, flow cytometry; type: cell-based, mouse; conditions: 100 nM
[7] = tested on: H3K9me2 at EGFP provirus and MAGEA2 promoter in mES cells; assay: ChIP of H3K9me2 in mES cells; type: cell-based, mouse; conditions: 500 nM for 3 or 7 d
[8] = assay results from BPS Bioscience

In the case of COc1cc2c(NC3CCN(C(C)C)CC3)nc(C3CCCCC3)nc2cc1OCCCN1CCCC1 [UNC0638], the IC50 (SETD7) is reported as over 10 µM, the IC50 (SETD7; SAHH-coupled assay) is reported as “inactive” and the IC50 (MLL) is reported as over 10 µM. The IC50 (MLL; [8]) was “inactive”, the IC50 (EZH2) was over 10 µM and the IC50 (EZH2; [8]) was “inactive”. The IC50 (PRMT3) was over 10 µM, the IC50 (PRMT3; SAHH-coupled assay) was “inactive” and the “displacement of fluorescein-labeled 15-mer H3 peptide (residues 1–15)” value (G9a) was “high efficiency”. The inhibition at 1 µM (muscarinic M2 receptor) was 64%, the inhibition at 1 µM (adrenergic α1B receptor) was 69% and the inhibition ([1]; against 6 targets in the panel) was over 50%. It also gave an inhibition ([1]; against 39 targets in the panel) of under 50%, an IC50 (M1) of over 10 µM and an IC50 (M4) of over 10 µM. For the same compound, the “stability in cell media” value [2] was “did not produce degradation products”, the clearance [3] was “high” and the half-life [3] was “short”. The volume distribution [3] was “high”, the IC50 [4] was 0.048 µM and the “levels of H3K9me2 by quantitative MS” value [5] was “considerably lower”. For the same compound, the “levels of H3K9me3 by quantitative MS” value [5] was “remained constant”, the “levels of H3K14ac by quantitative MS” value [5] was “doubled” and the “genomic regions containing H3K9me2 on chr3 and chrX” value [6] was “significantly fewer genomic regions containing H3K9me2”. The “SSEA1+ cells” value (J1 mES cells) was 97% and the “H3K9me2 at EGFP provirus and MAGEA2 promoter (ChIP)” value [7] was “decreased H3K9me2 at both targets by day 3”.
